PPC-1+TRAIL kill = compounds killing PPC-1 cancer cells with TRAIL present, primary screen, TRAIL potentiator project, ATPLite luminescence, uHTS; actives 0.41% (n = 220,000); cell killing (% activity), % at 4 µM or 5 µM; PPC-1 cells + TRAIL, ATPLite viability luminescence;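 active means cell killing above 50% in the first pass at 4 µM, then a duplicate retest at 5 µM averaging 50% or more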;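 further: plate controls were cells with TRAIL plus DMSO for no effect and medium-only wells lacking cells for full effect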
FLuc act counter = FLuc activators, initial screening, artefact control for FLuc-dependent activation tests, biochemical, ATPlite luminescence; Luciferin 4-monooxygenase (Photinus pyralis), P08659; ATPlite luciferase biochemical, 10 min; 0 = ATP-free wells, 1 = DMSO control; activation factor at 10 µM; 200,000 tested, under 10 active; AID 1027, 2008;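 active means luciferase activation factor, scaled between plate controls, of at least 2 with compound at 10 µM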
Target sequence (P08659 whole entry, looked up): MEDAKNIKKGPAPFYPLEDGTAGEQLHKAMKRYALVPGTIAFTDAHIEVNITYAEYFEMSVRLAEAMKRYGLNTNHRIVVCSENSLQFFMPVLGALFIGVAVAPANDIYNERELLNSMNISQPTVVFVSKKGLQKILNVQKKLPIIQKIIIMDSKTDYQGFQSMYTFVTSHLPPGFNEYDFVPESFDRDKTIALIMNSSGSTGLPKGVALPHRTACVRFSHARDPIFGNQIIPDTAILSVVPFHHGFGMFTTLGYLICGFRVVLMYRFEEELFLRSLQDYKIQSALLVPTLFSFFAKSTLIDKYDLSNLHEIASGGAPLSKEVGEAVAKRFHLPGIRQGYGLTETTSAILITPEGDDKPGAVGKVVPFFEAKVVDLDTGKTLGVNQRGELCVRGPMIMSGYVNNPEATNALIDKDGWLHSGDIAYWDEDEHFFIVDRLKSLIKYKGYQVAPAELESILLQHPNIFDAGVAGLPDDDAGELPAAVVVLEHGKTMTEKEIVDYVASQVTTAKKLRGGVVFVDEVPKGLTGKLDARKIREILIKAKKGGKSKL
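Assay system: Luciferase/luciferin detection reagent, cell-free biochemical luciferase assay / Read-out: luciferase activation / Benchmarks: No-ATP low control, compound-free enzyme-plus-ATP high control / Medium: PBS buffer for ATP / Detection: luminescence measurement of luciferase light output / Schedule: 10 min at ambient temperature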
C8 TRAIL sens = viability loss with TRAIL in NB7+C8 cells, primary screen, TRAIL sensitizer project, cell-based, ATPlite luminescence | inhibition (viability loss, TRAIL sensitization), % at 10 µM | actives 1% (n = 360,000) | AID 624354, 2012;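 active means compounds causing at least 50% loss of cell viability in the single-dose screen, relative to plate controls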
STAT3 inh = IL-6 driven STAT3 reporter inhibitors, primary screen, U3A cells, luciferase, luminescence, MLSCN library. inhibition, % at 5.5 µM. actives 0.89% (n = 190,000). IL-6 STAT3-luciferase reporter; host cell line lacks STAT1;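 active means inhibition above the mean inhibition across all screened compounds plus 3 SD, cut at about 44% in these data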;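 further: 0% = DMSO only wells and 100% = 100 µM nifuroxazide control wells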
FLuc inh counter = firefly luciferase enzyme inhibitors, primary screen, artefact control for luciferase-based inhibitor screens, biochemical, luminescence, ATPLite. 10 min. inhibition, % at 10 µM. actives 1.5% (n = 200,000). AID 1006, 2008;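 active means inhibition above about 50% when tested at 10 µM, limit read from the data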
HSP90 inh = HSP90 inhibitors, primary screen, cell lysate, luminescence; Heat shock protein HSP 90 (rabbit reticulocyte lysate; luciferase refolding); Rabbit reticulocyte lysate, luciferase refolding luminescence, 3 h; inhibition, % at 5.6 µM; actives 0.91% (n = 290,000); AID 1789, 2009;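 active means inhibition above the screen-wide mean plus 3 SD, computed separately per campaign, cut at about 16% in these data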;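 further: 0% = DMSO wells and 100% = 60 µM geldanamycin wells; inhibitors lower the luminescence because luciferase stays unfolded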
The depositor's hits bear a star; / = no result shown. The list is not random: actives were taken first. Their share in the collection is about 2.2%.

SMILES	PPC-1+TRAIL kill	FLuc act counter	C8 TRAIL sens	STAT3 inh	FLuc inh counter	HSP90 inh
O=C(CCl)Nc1ccccc1C(=O)Nc1ccc2c(c1)OCO2	43.6	/	49.5*	/	/	9.1
COc1ccccc1NC(CC(=O)c1ccccc1)C(=O)OCC(=O)c1ccc(F)cc1 (configuration not stated)	-4.9	1	67.6*	24.5	-4.3	6.6
COC(=O)Cc1c(C)nc2nc(-c3ccccc3)[nH]n2c1=O	15.7	0.9	1.4	5.1	5.9	-1.4
CC(=O)Nc1cccc(NC(=O)c2cc3ccccc3o2)c1	48.1	0.4	41.3	10.6	64.3*	-3.2
c1ccc(-c2cc3cc4c(cc3cn2)OCO4)cc1	/	/	50.7*	/	/	/
CCc1ccc2nc3n[nH]c(N)c3cc2c1	33.2	0.3	42.4	8.1	70.3*	-0.4
CC(=O)Nc1ccc2sccc2c1	10.7	1	-13.5	-5.0	-4.6	-1.5
COc1ccccc1-c1cnc(C(O)c2cc(Cl)cc(Cl)c2)[nH]1 (configuration not stated)	/	/	12.1	/	/	/
N#C/C(=C\c1ccco1)c1nc2ccccc2s1	38.4	0.3	45.9	-23.7	68.2*	5.9
COC(=O)CC(NC(=O)c1ccc(C)cc1)c1ccccc1 (configuration not stated)	9.3	0.3	2.7	4.7	65.3*	-2.3
C[C@H](NC(=O)C[C@@H]1CC[C@H]2[C@@H](COC[C@H](O)CN2Cc2ccc(C(F)(F)F)cc2)O1)c1ccccc1	/	/	0.3	/	/	/
COc1ccccc1NC(=O)[C@@H]1CCCN1S(=O)(=O)c1ccc(Cl)cc1	/	/	11.4	/	/	/
COc1ccc(N2CCN(C(=O)CNC(=O)c3nn(-c4ccc(OC)cc4)c(=O)c4ccccc34)CC2)cc1	/	/	1.7	/	/	4.2
Fc1ccc(OCc2nc3ccccc3s2)cc1	22.3	0.4	26.2	9.3	64.0*	-1.9
Cc1ccnc(NC(=O)c2ccc3c(c2)C(=O)N(CC2CCCO2)C3=O)c1 (configuration not stated)	27.5	0.4	6.7	1.9	56.2*	1.5
CCN1C(=O)C(=O)N(CC(=O)N2CCN(c3ccccc3)CC2)C1=O	/	/	-20.0	/	/	/
Cn1ncc2c(O/N=C(\N)c3ccc(C(F)(F)F)cc3)ncnc21	14.3	/	95.4*	/	/	3.1
CCOc1ccc(/C=C2\SC(=S)N(CCC(=O)N(CCO)c3ccccc3)C2=O)cc1	/	/	34.2	/	/	7.4
O=C(Nc1nc2cc3c(cc2s1)OCCO3)C1CCCCC1	/	/	20.2	/	/	/
N/C(=N\OC(=O)c1ccccc1)c1ccn[nH]1	/	/	56.2*	/	/	6.1
NC(=O)c1cc(Cl)ccc1OCC(=O)Nc1ccc2c(c1)OCO2	/	/	68.5*	/	/	/
CCOC(=O)CC1COc2ccccc2N1C(=O)c1cccc([N+](=O)[O-])c1 (configuration not stated)	/	/	5.8	/	/	0.2
CN(C)S(=O)(=O)c1ccc(C(=O)Nc2nnc(SCC(=O)N3CCOCC3)s2)cc1	/	/	59.9*	/	/	/
O=C(Nc1ccccc1C(=O)N/N=C/c1ccco1)c1ccc(Cl)cc1	9.4	0.1	46.5	-24.1	85.3*	-0.5
Cc1cc(-c2nc3ccccc3s2)ccc1N	/	/	72.4*	/	/	/
SMILES	PPC-1+TRAIL kill	FLuc act counter	C8 TRAIL sens	STAT3 inh	FLuc inh counter	HSP90 inh
CC(C)(C)c1cc(N2CCOCC2)n2ncc(-c3ccc(Cl)cc3)c2n1	/	/	-0.8	/	/	-0.3
C#CCN(C[C@@H]1[C@@H](OC(=O)NCCCCCC)[C@@H](OC(=O)NCCCCCC)Cn2c(=O)ccc(=O)n21)S(=O)(=O)c1ccc(C)cc1	/	/	89.4*	/	/	/
CC1=C(C(=O)Nc2ccccc2)C(c2ccc(C)cc2)N=C(Nc2nc3ccccc3o2)N1 (configuration not stated)	7.9	1.1	49.8*	15.5	-7.2	2.2
N/C(=N\OC(=O)C1CCCCC1)c1ccccn1	9.0	0.3	5.3	-1.1	72.4*	2.7
Cc1cc(C)cc(NS(=O)(=O)c2ccc3c(c2)c(=O)n(C)c(=O)n3C)c1	16.6	1.1	79.7*	33.1	-9.9	3.4
Cc1ccccc1C(=O)N/N=C/c1ccncc1	-8.8	0.9	-6.2	1.1	5.9	-2.6
O=C(/C=C/Nc1ccc(F)cc1)c1ccco1	48.2	0.1	60.4*	29.3	91.6*	-2.0
CCN1CCN(Cc2ccc(NC(=O)c3cc(NC(=O)c4cncc(-c5cccs5)c4)cc(OC)c3)cc2C(F)(F)F)CC1	/	/	84.7*	/	/	2.3
O=C(Nc1ccccc1F)c1ccc(CN2CCc3ccccc3C2)cc1	/	/	-3.2	/	/	1.6
CCCn1c(/C=C/c2ccccc2)nc2ccccc21	36.6	0.3	52.6*	-9.4	71.9*	1.4
COc1ccc(-c2csc(NC(=O)C3=COCCO3)n2)cc1OC	/	/	5.2	/	/	/
Cc1ccccc1C(=O)O/N=C(\N)c1ccncc1	13.2	0.3	52.4*	5.8	68.9*	-1.1
N=c1n(CC(=O)c2ccc(Br)s2)c2ccccc2n1Cc1ccccc1	2.8	/	55.6*	/	/	4.0
CCOC(=O)c1cn(-c2ccccc2CO)c2c(F)c(F)c(F)cc2c1=O	-9.7	1	1.7	-0.7	-2.0	-2.4
c1ccc2cc(OCc3nc4ccccc4[nH]3)ccc2c1	22.2	0.3	37.1	28.5	72.8*	4.9
Cc1ccc(C(c2nnnn2C2CCCC2)N2c3ccccc3CC2C)cc1 (configuration not stated)	8.0	1	-21.5	-5.2	-4.1	-2.6
O=C(c1ccc(Cn2ccc([N+](=O)[O-])n2)cc1)N1CCN(Cc2ccccc2)CC1	4.6	/	11.8	/	/	0.4
Cc1sc2ncnc(SCC(=O)c3ccc(Cl)s3)c2c1C	12.0	1	/	-18.3	-1.8	-1.8
CC(C)NC(=O)c1ccc(CN2CCC(Cc3ccccc3)CC2)cc1	/	/	18.9	/	/	0.3
COc1ccccc1-c1nnc(SCC(=O)c2ccc(C3CCCCC3)cc2)n1Cc1ccco1	7.3	1.1	-5.3	-25.1	-9.4	7.6
Cn1c(Cn2nnc3ccccc32)nnc1SCC(=O)Nc1nccs1	-6.9	1	-1.3	-2.9	-0.8	0.6
Cc1cc(NC(=O)c2cccc(Cl)c2)n[nH]1	/	/	16.7	/	/	/
CCC(=O)Oc1ccc(NC(=O)c2ccco2)cc1	12.8	0.4	-1.5	-1.6	60.9*	0.7
Cc1cc(C(=O)Nc2sc3c(c2C#N)CCC(C)C3)no1 (configuration not stated)	32.7	0.3	55.3*	25.4	72.5*	0.7
COc1ccc(CCN2CC(=O)NC(=O)C2)cc1OC	/	/	-20.6	/	/	/
O=C(Nc1ncc(Cc2ccc(SC(F)F)cc2)s1)c1ccccc1	12.4	1	33.3	4.3	-4.0	1.5
COc1ccc(-c2cc3cc(OC)c(OC)cc3cn2)cc1	/	/	-0.7	/	/	/
Brc1ccc(-c2nc3ccccc3s2)s1	21.8	0.4	23.8	3.6	64.5*	-4.4
